Converted amounts (≈) assume the structure as drawn. Blank lines part the entries; values can stand above or below the compound they belong to. The source made the active and inactive calls. No cut-off for these calls is given here.
Experiments:
Insulin-degrading enzyme = molecular target: T1, Insulin-degrading enzyme (Homo sapiens, UniProt P14735); assay: Inhibition of human recombinant IDE-mediated amyloid beta (16 to 23) hydrolysis using ATTO 655-Cys-Lys-Leu-Val-Phe-Phe-Ala-Glu-Asp-Trp as substrate preincubated for 10 mins measured after 30 mins by spectrophotometer analysis
T1 sequence (P14735 whole entry): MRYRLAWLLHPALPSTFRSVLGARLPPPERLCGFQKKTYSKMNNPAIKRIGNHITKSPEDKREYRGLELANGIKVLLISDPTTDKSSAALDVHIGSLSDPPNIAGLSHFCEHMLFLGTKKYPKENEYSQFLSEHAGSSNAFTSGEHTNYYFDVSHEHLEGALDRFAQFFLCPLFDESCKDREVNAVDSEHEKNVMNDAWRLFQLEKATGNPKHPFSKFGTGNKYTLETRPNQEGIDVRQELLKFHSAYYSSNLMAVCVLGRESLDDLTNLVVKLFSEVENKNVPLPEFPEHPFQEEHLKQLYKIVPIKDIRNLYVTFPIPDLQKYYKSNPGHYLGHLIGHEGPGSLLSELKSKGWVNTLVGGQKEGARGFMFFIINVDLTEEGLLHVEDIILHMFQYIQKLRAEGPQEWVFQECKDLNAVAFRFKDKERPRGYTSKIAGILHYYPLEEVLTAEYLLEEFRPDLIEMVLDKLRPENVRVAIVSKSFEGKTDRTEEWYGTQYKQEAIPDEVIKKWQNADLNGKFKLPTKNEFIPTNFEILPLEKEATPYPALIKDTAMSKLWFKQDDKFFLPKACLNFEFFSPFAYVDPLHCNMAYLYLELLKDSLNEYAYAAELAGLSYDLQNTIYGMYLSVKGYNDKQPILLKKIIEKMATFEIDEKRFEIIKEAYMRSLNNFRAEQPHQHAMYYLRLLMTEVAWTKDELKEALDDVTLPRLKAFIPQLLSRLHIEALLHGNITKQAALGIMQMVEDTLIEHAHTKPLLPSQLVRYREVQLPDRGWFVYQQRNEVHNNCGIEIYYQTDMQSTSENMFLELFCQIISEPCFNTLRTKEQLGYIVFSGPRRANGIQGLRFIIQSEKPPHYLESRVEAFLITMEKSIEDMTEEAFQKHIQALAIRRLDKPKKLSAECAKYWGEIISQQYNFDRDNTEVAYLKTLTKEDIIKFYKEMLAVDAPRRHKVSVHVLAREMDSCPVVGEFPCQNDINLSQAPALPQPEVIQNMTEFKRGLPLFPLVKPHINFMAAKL

[1] = molecular target: Insulin-degrading enzyme (Homo sapiens) (UniProt P14735); assay: Inhibition of IDE in human SH-SY5Y cells expressing human APP751 with Swedish mutant/human […] assessed as effect on CTFs level after 24 to 48 hrs by Western blot
[2] = molecular target: Insulin-degrading enzyme (Homo sapiens) (UniProt P14735); assay: Inhibition of IDE in human SH-SY5Y cells expressing human APP751 with Swedish mutant/human […] assessed as increase of amyloid beta (1 to 42) level after 24 to 48 hrs by ELISA; type: cell-based
How it was run: (§1)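 SH-SY5Y APPswe and APPwt lines kept in DMEM with 10% fetal calf serum, 2 mM L-glutamine, 5% CO2, 37 °C. Seeded at 1.94 10^5 cells/well and treated 24 h later with vehicle or drug at 0.1 or 10 μM (from 10 mM DMSO stock) for 24 h and 48 h. Medium cleared by centrifugation and assayed by ELISA. Aβ1-42 used 100 μL of medium undiluted; Aβ1-40 used 10 μL diluted 1:10. Duplicates in three independent experiments, normalized to untreated cells.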

[3] = molecular target: T2, Insulin-degrading enzyme (Mus musculus) (UniProt Q9JHR7); assay: Inhibition of IDE in mouse Min6 cells assessed as effect on 11 mM of glucose-induced insulin secretion at 10 uM after 24 hrs by ELISA; type: cell-based
T2 sequence (whole entry): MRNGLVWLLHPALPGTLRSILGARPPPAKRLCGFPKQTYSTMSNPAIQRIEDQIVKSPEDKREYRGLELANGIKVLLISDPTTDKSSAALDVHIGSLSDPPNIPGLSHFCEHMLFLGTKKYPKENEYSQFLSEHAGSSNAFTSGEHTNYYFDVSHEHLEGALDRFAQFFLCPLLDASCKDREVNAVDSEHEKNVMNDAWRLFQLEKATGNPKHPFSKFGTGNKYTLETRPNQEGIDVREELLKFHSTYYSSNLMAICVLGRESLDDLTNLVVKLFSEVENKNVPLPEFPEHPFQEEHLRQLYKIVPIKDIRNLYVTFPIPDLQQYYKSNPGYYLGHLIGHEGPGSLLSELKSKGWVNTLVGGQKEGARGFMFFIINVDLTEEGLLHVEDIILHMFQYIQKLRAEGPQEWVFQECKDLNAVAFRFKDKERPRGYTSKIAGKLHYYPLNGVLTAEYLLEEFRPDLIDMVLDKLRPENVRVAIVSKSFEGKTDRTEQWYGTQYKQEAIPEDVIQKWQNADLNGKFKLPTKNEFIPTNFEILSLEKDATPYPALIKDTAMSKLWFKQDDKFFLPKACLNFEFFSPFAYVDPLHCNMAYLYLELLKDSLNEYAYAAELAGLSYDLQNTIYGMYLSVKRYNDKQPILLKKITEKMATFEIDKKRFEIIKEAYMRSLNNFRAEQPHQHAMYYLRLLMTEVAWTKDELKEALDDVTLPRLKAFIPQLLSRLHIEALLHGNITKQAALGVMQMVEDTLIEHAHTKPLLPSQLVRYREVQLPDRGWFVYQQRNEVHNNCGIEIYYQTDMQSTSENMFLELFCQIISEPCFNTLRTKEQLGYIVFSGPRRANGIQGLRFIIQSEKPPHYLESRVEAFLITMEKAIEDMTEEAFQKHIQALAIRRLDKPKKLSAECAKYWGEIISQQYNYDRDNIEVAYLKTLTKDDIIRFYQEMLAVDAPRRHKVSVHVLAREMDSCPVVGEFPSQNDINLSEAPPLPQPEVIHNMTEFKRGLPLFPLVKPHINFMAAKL

[4] = molecular target: Insulin-degrading enzyme (Homo sapiens) (UniProt P14735); assay: Inhibition of IDE in human SH-SY5Y cells expressing human APP751 with Swedish mutant/human […] assessed as increase of amyloid beta (1 to 40) level after 24 to 48 hrs by ELISA; type: cell-based; how it was run: as §1
[5] = molecular target: T2, Insulin-degrading enzyme (Mus musculus); assay: Inhibition of IDE in mouse Min6 cells assessed as effect on 2.8 mM of glucose-induced insulin secretion at 10 uM after 24 hrs by ELISA; type: cell-based
[6] = PBS-octanol partition coefficient, log D of the compound; type: physicochemical
Plasma = assay: Prodrug conversion in mouse plasma assessed as half life of BDM43079 formation at 10 uM by LC-MS/MS analysis; type: ADME, cell-free
[7] = molecular target: Insulin-degrading enzyme (Homo sapiens) (UniProt P14735); assay: Inhibition of IDE in human SH-SY5Y cells expressing human APP751 with Swedish mutant/human […] assessed as effect on APP holoproteins level after 24 to 48 hrs by Western blot
[8] = molecular target: T2, Insulin-degrading enzyme (Mus musculus); assay: Inhibition of IDE in mouse Min6 cells assessed as effect on 20 mM of glucose-induced insulin secretion at 10 uM after 24 hrs by ELISA; type: cell-based
[9] = Solubility of the compound in PBS at pH 7.4; type: physicochemical
[10] = molecular target: Insulin-degrading enzyme (Homo sapiens) (UniProt P14735); assay: Inhibition of IDE in immortalized human hepatocytes assessed as effect on insulin-induced PEPCK mRNA expression at 10 uM after 24 hrs by quantitative RT-PCR analysis; type: cell-based; set-up: scale not given: the % may be the effect or the level left; conditions: Hepatocyte
[11] = Prodrug conversion in IHH cell culture medium assessed as half life of BDM43079 formation at 10 uM by LC-MS/MS analysis; type: ADME, cell-based; conditions: human, hh
How it was run: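 Conversion to the active acid followed in William's E medium with 10% fetal calf serum.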

[12] = molecular target: Insulin-degrading enzyme (Homo sapiens) (UniProt P14735); assay: Inhibition of human recombinant IDE-mediated insulin hydrolysis assessed as residual insulin level at 100 uM preincubated for 10 mins measured after 30 mins by spectrophotometer analysis
[13] = Apparent permeability across human Caco2 cells at 10 uM after 1 hr by LC-MS/MS analysis; type: ADME, cell-based; conditions: Caco-2
[14] = molecular target: T3, Endothelin-converting enzyme 1 (Homo sapiens, UniProt P42892); assay: Inhibition of human recombinant ECE1-mediated amyloid beta hydrolysis after 45 mins by fluorimetry assay
T3 sequence (P42892 whole entry): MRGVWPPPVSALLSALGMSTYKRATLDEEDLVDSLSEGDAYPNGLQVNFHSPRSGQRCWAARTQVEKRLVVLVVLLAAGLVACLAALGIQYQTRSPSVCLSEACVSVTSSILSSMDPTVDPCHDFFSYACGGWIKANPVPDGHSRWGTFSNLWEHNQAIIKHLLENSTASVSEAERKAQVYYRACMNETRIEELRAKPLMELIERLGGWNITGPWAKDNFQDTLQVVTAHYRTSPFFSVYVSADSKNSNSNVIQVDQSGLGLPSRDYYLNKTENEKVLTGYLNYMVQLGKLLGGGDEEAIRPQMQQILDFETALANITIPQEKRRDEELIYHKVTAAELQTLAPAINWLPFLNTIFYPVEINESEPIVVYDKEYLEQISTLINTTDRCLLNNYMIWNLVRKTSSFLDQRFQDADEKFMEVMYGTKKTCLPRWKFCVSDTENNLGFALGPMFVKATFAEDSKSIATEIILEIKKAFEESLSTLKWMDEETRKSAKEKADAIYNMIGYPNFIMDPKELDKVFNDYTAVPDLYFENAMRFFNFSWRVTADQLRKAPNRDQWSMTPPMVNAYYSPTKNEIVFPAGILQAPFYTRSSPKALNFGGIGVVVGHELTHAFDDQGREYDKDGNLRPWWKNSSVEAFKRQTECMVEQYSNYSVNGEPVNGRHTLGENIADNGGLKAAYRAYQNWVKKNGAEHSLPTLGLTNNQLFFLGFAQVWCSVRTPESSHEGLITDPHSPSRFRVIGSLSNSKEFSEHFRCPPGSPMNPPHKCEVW

[15] = Half life in human liver microsomes at 1 uM by LC-MS/MS analysis; type: ADME
Neprilysin = Neprilysin (Homo sapiens, UniProt P08473); assay: Inhibition of human NEP-mediated amyloid beta hydrolysis
[16] = molecular target: Angiotensin-converting enzyme 2 (Homo sapiens, UniProt Q9BYF1); assay: Inhibition of human recombinant ACE2-mediated amyloid beta hydrolysis using Mca-Tyr-Val-Ala-Asp-Pro-Ala-Lys-(DNP)-OH as substrate after 20 mins by fluorimetry assay
Collagenase 3 = Collagenase 3 (Homo sapiens, UniProt P45452); assay: Inhibition of human recombinant MMP13-mediated amyloid beta hydrolysis after 10 mins by fluorimetry assay
[17] = molecular target: Disintegrin and metalloproteinase domain-containing protein 17 (Homo sapiens, UniProt P78536); assay: Inhibition of human recombinant TACE-mediated amyloid beta hydrolysis after 5 mins by fluorimetry assay
[18] = Half life in IHH cell culture medium at 10 uM by LC-MS/MS analysis; type: physicochemical, HH
How it was run: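 Stability measured in William's E medium with 10% fetal calf serum.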

Interstitial collagenase = molecular target: T4, Interstitial collagenase (Homo sapiens, UniProt P03956); assay: Inhibition of human recombinant MMP1-mediated amyloid beta hydrolysis using DNP-Pro-Cha-Gly- Cys(Me)-His-Ala- Lys(n-Me-Abz)-NH2 as substrate after 40 mins by fluorimetry assay
T4 sequence (P03956 whole entry): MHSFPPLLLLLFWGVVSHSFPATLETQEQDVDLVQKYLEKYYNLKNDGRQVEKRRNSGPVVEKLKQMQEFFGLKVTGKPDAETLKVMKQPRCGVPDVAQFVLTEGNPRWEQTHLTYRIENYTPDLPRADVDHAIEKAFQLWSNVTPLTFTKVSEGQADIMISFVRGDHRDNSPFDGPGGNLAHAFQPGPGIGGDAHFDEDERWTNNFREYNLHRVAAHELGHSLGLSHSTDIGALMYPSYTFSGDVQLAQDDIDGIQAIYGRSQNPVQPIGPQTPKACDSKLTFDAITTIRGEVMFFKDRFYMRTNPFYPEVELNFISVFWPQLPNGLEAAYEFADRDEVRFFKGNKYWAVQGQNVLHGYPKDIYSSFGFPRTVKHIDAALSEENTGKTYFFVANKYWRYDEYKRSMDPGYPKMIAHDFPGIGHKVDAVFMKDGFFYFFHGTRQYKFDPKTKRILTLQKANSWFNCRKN

[19] = molecular target: Angiotensin-converting enzyme (Homo sapiens, UniProt P12821); assay: Inhibition of human ACE-mediated amyloid beta hydrolysis
[20] = Half life in mouse plasma at 10 uM by LC-MS/MS analysis; type: ADME, cell-free

Sequence of Disintegrin and metalloproteinase domain-containing protein 17 (P78536 whole entry, the tested form may be a part): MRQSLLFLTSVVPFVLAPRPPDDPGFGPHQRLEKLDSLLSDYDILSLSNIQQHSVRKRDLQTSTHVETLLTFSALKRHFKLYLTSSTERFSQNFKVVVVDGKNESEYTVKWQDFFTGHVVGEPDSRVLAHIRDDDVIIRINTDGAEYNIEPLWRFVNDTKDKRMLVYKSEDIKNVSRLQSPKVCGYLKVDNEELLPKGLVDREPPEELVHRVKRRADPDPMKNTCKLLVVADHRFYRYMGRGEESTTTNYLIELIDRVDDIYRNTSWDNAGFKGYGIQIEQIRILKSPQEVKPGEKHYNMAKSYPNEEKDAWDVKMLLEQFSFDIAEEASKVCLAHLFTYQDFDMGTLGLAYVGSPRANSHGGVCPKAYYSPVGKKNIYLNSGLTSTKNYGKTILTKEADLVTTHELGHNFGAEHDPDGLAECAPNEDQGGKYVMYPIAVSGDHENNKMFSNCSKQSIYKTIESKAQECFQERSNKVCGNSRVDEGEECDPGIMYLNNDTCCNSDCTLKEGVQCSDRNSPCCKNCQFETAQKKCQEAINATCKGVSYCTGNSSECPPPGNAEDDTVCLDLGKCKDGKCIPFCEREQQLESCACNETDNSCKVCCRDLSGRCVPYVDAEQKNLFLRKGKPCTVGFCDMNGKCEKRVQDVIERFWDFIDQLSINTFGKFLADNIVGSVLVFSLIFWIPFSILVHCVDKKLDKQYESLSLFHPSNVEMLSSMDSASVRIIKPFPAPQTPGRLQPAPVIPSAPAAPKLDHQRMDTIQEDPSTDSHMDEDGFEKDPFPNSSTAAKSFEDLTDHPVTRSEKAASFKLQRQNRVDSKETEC
Sequence of Angiotensin-converting enzyme 2 (Q9BYF1 whole entry): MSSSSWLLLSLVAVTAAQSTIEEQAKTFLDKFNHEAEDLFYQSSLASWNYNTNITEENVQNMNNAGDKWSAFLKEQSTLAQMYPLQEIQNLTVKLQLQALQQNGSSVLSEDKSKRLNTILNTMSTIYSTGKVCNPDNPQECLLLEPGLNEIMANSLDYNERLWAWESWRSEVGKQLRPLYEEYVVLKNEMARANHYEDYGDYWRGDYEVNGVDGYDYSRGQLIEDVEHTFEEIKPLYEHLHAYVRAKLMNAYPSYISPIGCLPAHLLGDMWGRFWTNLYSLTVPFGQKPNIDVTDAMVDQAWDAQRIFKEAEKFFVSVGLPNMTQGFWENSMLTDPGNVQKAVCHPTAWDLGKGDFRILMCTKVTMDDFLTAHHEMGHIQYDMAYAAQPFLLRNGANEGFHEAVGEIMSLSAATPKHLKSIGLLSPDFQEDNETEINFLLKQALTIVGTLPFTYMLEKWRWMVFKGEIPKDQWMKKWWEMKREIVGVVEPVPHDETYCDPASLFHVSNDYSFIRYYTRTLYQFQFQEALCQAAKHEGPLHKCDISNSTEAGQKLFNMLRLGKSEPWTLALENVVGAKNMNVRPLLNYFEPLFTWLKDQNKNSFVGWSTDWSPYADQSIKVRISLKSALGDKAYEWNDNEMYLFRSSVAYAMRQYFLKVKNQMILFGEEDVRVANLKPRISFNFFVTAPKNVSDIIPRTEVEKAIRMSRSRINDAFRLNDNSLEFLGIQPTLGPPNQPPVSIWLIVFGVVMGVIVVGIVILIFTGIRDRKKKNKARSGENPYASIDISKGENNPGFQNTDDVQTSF
Sequence of Neprilysin (P08473 whole entry): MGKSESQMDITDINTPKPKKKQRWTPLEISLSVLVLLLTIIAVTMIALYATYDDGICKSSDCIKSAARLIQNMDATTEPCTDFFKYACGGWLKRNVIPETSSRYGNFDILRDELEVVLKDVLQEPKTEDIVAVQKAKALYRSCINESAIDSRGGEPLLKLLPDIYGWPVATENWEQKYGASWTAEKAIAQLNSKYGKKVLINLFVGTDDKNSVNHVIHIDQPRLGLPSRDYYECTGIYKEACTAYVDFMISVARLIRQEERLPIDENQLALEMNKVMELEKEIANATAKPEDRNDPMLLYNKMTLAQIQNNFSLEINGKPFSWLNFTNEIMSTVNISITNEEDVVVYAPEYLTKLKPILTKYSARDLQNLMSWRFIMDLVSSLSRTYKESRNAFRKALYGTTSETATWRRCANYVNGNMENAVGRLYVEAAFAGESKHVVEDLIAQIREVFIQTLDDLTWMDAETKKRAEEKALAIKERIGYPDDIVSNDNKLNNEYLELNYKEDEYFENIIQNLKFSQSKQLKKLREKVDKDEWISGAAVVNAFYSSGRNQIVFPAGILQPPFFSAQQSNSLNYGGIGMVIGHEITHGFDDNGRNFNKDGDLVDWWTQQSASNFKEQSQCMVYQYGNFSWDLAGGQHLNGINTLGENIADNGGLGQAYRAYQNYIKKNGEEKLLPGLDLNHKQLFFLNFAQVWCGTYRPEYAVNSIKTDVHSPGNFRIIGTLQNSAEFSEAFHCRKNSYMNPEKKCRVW
Sequence of Angiotensin-converting enzyme (P12821 whole entry): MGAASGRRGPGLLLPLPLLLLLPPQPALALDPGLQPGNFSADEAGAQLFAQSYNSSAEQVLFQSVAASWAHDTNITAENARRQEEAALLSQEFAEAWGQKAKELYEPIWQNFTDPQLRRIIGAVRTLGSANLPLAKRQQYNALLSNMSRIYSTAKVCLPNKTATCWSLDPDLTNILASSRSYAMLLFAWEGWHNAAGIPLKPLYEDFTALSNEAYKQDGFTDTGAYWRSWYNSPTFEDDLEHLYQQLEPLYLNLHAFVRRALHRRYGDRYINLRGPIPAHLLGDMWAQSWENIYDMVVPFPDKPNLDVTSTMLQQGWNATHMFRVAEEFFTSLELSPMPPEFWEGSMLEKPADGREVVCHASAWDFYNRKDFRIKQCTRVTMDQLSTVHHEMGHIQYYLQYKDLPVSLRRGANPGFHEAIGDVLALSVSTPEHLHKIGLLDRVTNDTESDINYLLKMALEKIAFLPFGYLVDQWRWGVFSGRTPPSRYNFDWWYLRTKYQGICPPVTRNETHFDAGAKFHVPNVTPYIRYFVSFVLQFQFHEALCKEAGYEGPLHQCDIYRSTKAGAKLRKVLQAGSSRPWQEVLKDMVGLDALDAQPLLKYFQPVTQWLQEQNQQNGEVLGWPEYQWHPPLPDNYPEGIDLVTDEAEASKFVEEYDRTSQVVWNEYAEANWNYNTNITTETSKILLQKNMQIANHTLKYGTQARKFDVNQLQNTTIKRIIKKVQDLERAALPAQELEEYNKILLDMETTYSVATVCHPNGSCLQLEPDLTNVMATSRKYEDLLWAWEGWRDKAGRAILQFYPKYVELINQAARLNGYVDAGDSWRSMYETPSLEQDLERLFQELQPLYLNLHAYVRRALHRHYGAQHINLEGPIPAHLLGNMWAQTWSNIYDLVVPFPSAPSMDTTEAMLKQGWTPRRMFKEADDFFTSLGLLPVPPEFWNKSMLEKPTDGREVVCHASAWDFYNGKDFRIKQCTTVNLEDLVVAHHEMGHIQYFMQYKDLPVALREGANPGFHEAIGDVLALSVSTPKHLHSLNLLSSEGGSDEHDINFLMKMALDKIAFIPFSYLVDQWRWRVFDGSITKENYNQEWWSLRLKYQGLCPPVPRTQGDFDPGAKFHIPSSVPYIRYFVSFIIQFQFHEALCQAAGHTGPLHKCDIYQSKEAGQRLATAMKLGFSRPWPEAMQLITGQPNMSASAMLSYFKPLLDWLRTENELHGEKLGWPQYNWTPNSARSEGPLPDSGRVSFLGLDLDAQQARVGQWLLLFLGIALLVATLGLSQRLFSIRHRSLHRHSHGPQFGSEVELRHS

IC50 (Insulin-degrading enzyme): 0.6 µM
SMILES: COC(=O)[C@H](Cc1c[nH]cn1)NC(=O)CN(CCCc1ccccc1)CC(=O)O

inhibition [1]: inactive
inhibition [2]: Dose-dependent effect
Activity [3]: 78.8 µg/L
inhibition [4]: Dose-dependent effect
IC50 (Insulin-degrading enzyme): > 100 µM
Activity [5]: 21.2 µg/L
logD [6]: 1.1
t1/2 (Plasma): 6 min
inhibition [7]: inactive
Activity [8]: 132 µg/L
solubility [9]: 74 µM (≈ 30.7 µg/mL)
t1/2 [11]: 11.3 h
Activity [12]: 50%
Papp at 1 h, 10 µM [13]: 0.2 ×10⁻⁶ cm/s
SMILES: CNC(=O)[C@H](Cc1c[nH]cn1)NC(=O)CN(CCCc1ccccc1)CC(=O)OC
Activity [10]: 62%

SMILES: CNC(=O)[C@H](Cc1c[nH]cn1)NC(=O)CN(CCCc1ccccc1)CC(=O)O
IC50 [14]: > 100 µM
half-life at 1 µM [15]: > 0.667 h
IC50 (Neprilysin): > 100 µM
IC50 [16]: > 100 µM
IC50 (Collagenase 3): > 100 µM
IC50 [17]: > 100 µM
logD [6]: -1.4
half-life at 10 µM [18]: > 24 h
solubility [9]: 68 µM (≈ 27.3 µg/mL)
IC50 (Interstitial collagenase): > 100 µM
IC50 [19]: > 100 µM
half-life at 10 µM [20]: > 48 h

Reference: ChEMBL document CHEMBL3232818, “Imidazole-derived 2-[N-carbamoylmethyl-alkylamino]acetic acids, substrate-dependent modulators of insulin-degrading enzyme in amyloid-β hydrolysis” (Eur J Med Chem, 2014)
